Publication PMC7089779 (ChemMedChem, 2018)
Like-named read-outs stand apart in the source and are kept apart here.

Experiments:
[1] = tested on: L. infantum axenic amastigotes; test: Antileishmanial activity on L. infantum axenic amastigotes; format: cell-based; conditions: Leishmania infantum, 48 h, read-out: IC50 L. infantum axenic amastigotes
Method in brief: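 They were moved to RPMI at pH 5.4 for 24 h at 24°C, then 24 h at 37°C, to give axenic amastigotes. Compounds in DMSO (final <0.5% v/v) were tested in duplicate for 48 h at 37°C. Read-out was Steady Glow luminescence. IC50 came from non-linear regression, mean of three independent experiments.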

[2] = Cytotoxic evaluation on HepG2 cell line; format: cell-based; conditions: human, HepG2 cells (hepatocarcinoma cell line)
Method in brief: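 HepG2 cells were seeded at 1 × 10^5 cells/mL in Alpha MEM with 10% FBS, 2 mM L-glutamine and antibiotics, and pre-incubated for 24 h at 37°C, 5% CO2. Compounds were added at various concentrations for 72 h, and wells were checked for precipitate. MTT (0.5 mg/mL) was added for 2 h, formazan was dissolved in DMSO, and A570 was read. Doxorubicin was the positive control. CC50 came from non-linear regression, mean of three independent experiments.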

[3] = tested on: T. brucei brucei trypomastigotes; test: Antitrypanosomal activity on T. brucei brucei trypomastigotes; format: cell-based, Trypanosoma brucei brucei; conditions: for Antitrypanosomal selectivity Index: CC50 HepG2 / IC50 T. brucei brucei; for times more potent than the meta-substituted analogue: T. brucei brucei IC50, para versus meta (15 vs 16, 21 vs 22)
[4] = Cyclic voltammetry, reduction potentials; format: physicochemical; conditions: DMSO/TBAPF6, SCE/GC, 1 electron reversible reduction, V versus NHE
[5] = tested on: T. brucei brucei trypomastigotes wild type strain; test: Bioactivation study, wild type strain; format: cell-based; conditions: Trypanosoma brucei, 72 h, read-out: IC50 T. brucei brucei trypomastigotes wild type strain
[6] = tested on: T. brucei brucei trypomastigotes NTR over-expressing strain; test: Bioactivation study, strain overexpressing the nitroreductase; format: cell-based, Trypanosoma brucei; conditions: for IC50: Trypanosoma brucei, 72 h, read-out: IC50 T. brucei brucei trypomastigotes NTR over-expressing strain; for Fold change: wild type IC50 / NTR over-expressing IC50
Method in brief: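 Bloodstream T. brucei S427 'single marker' was grown at 37°C in HMI9-T with 2.5 µg/mL G418. The NTR1-overexpressing line also received 2.5 µg/mL phleomycin, with NTR induced by 1 µg/mL tetracycline 48 h before assay. Triplicate cultures were seeded at 1 × 10^5 cells/mL with inhibitor and counted after 72 h. EC50 came from a two-parameter fit (slope factor m) to background-corrected density as % of uninhibited control. Fold change is wild-type IC50 / overexpressor IC50.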

[7] = Chemical stability of the product; format: physicochemical; conditions: in words; cyclises to 25 on recrystallisation from acetonitrile
[8] = Aqueous solubility as observed in the biological assays; format: physicochemical; conditions: in words
[9] = tested on: T. brucei brucei trypomastigotes wild type strain; conditions: read-out: IC50 T. brucei brucei trypomastigotes wild type strain; cited from earlier work
[10] = tested on: T. brucei brucei trypomastigotes NTR over-expressing strain; conditions: wild type IC50 / NTR over-expressing IC50; cited from earlier work
HepG2 cell line = conditions: read-out: CC50 HepG2; cited from earlier work
[11] = cited from earlier work
[12] = tested on: L. infantum axenic amastigotes; conditions: read-out: IC50 L. infantum axenic amastigotes; cited from earlier work
[13] = tested on: T. brucei brucei trypomastigotes; conditions: cited from earlier work

| Structure (SMILES) | IC50 [1] | CC50 at 72 h [2] | Antitrypanosomal selectivity Index [3] | further results |
| --- | --- | --- | --- | --- |
| C[C@@H]1[C@H](O)[C@@H](C)/C=C/C=C/C=C/C=C/C=C/C=C/C=C/[C@H](O[C@@H]2O[C@H](C)[C@@H](O)[C@H](N)[C@@H]2O)C[C@@H]2O[C@](O)(C[C@@H](O)C[C@@H](O)[C@H](O)CC[C@@H](O)C[C@@H](O)CC(=O)O[C@H]1C)C[C@H](O)[C@H]2C(=O)O [Amphotericin B, reference compound] | 0.06 ± 0.001 µM | 7 ± 0.25 µM |  |  |
| O=c1[nH]c2c([N+](=O)[O-])cccc2cc1-c1ccccc1 [Compound 1, 8-nitro-3-phenylquinolin-2(1H)-one] | > 12 µM | > 12 µM | >2 | E° (reduction potential) [4]: -0.59 V |
| COc1ccc(-c2cc3cccc([N+](=O)[O-])c3[nH]c2=O)cc1 [Compound 2, 3-(4-methoxyphenyl)-8-nitroquinolin-2(1H)-one] | > 6 µM | > 6 µM |  |  |
| O=c1[nH]c2c([N+](=O)[O-])cccc2cc1-c1ccc(O)cc1 [Compound 3, 3-(4-hydroxyphenyl)-8-nitroquinolin-2(1H)-one] | > 3 µM | > 3 µM |  |  |
| Nc1ccc(-c2cc3cccc([N+](=O)[O-])c3[nH]c2=O)cc1 [Compound 4, 3-(4-aminophenyl)-8-nitroquinolin-2(1H)-one] | > 3 µM | > 3 µM |  |  |
| O=c1[nH]c2c([N+](=O)[O-])cccc2cc1-c1ccc(Cl)cc1 [Compound 5, 3-(4-chlorophenyl)-8-nitroquinolin-2(1H)-one] | > 3 µM | > 3 µM |  |  |
| O=c1[nH]c2c([N+](=O)[O-])cccc2cc1-c1ccc(F)cc1 [Compound 6, 3-(4-fluorophenyl)-8-nitroquinolin-2(1H)-one] | > 6 µM | > 6 µM |  |  |
| O=c1[nH]c2c([N+](=O)[O-])cccc2cc1-c1ccc(C(F)(F)F)cc1 [Compound 7, 8-nitro-3-(4-trifluoromethylphenyl)quinolin-2(1H)-one] | > 6 µM | > 6 µM |  | E° (reduction potential) [4]: -0.53 V |
| O=c1[nH]c2c([N+](=O)[O-])cccc2cc1-c1ccsc1 [Compound 8, 8-nitro-3-(thiophen-3-yl)quinolin-2(1H)-one] | > 6 µM | > 6 µM |  |  |
| O=c1[nH]c2c([N+](=O)[O-])cccc2cc1-c1ccco1 [Compound 9, 3-(2-furanyl)-8-nitroquinolin-2(1H)-one] | > 3 µM | > 3 µM |  |  |
| O=c1[nH]c2c([N+](=O)[O-])cccc2cc1-c1cccnc1 [Compound 10, 8-nitro-3-(pyridine-3-yl)quinolin-2(1H)-one] | > 50 µM | > 25 µM | >9 |  |
| O=c1[nH]c2c([N+](=O)[O-])cccc2cc1-c1ccc(CO)cc1 [Compound 12, 3-(4-hydroxymethylphenyl)-8-nitroquinolin-2(1H)-one] | > 25 µM | > 25 µM | >13 |  |
| O=c1[nH]c2c([N+](=O)[O-])cccc2cc1-c1cccc(CO)c1 [Compound 13, 3-(3-hydroxymethylphenyl)-8-nitroquinolin-2(1H)-one] | 29.3 ± 4.2 µM | > 25 µM | >17 |  |
| O=c1[nH]c2c([N+](=O)[O-])cccc2cc1-c1ccccc1CO [Compound 14, 3-(2-hydroxymethylphenyl)-8-nitroquinolin-2(1H)-one] | 22 ± 2 µM | > 100 µM | >14 |  |
| O=C(O)c1ccc(-c2cc3cccc([N+](=O)[O-])c3[nH]c2=O)cc1 [Compound 21, 3-(4-carboxyphenyl)-8-nitroquinolin-2(1H)-one] | > 100 µM | 120 ± 7 µM | 80 | times more potent than the meta-substituted analogue [3]: 5; IC50 [5]: 5.4 ± 0.12 µM; E° (reduction potential) [4]: -0.56 V; IC50 [6]: 4.2 ± 0.2 µM; Fold change [6]: 1.3 |
| O=c1[nH]c2c([N+](=O)[O-])cccc2cc1C#Cc1ccccc1 [Compound 24, 8-nitro-3-phenylethynylquinolin-2(1H)-one] |  |  |  | stability [7]: too unstable |
| O=[N+]([O-])c1cccc2cc3cc(-c4ccccc4)oc3nc12 [Compound 25, 8-nitro-2-phenyl-furo[2,3-b]quinoline] |  |  |  | aqueous solubility [8]: very poor aqueous solubility |
| COc1cccc2c1C(=O)c1c(O)c3c(c(O)c1C2=O)C[C@@](O)(C(=O)CO)C[C@@H]3O[C@H]1C[C@H](N)[C@H](O)[C@H](C)O1 [Doxorubicin, reference compound] |  | 0.2 ± 0.02 µM |  |  |
| NCCCC(N)(C(=O)O)C(F)F (centres unmarked) [Eflornithine, reference compound] |  | > 100 µM | >6 |  |
| O=c1[nH]c2c([N+](=O)[O-])cccc2cc1Br [Initial Hit, 3-bromo-8-nitroquinolin-2(1H)-one] |  |  |  | IC50 [9]: 17.7 ± 1 µM; Fold change [10]: 4.5; CC50 (HepG2 cell line): 92 ± 13 µM; genotoxicity in the comet assay [11]: not genotoxic; IC50 [12]: 7.1 ± 1.5 µM; Antitrypanosomal selectivity Index ([13]; CC50 HepG2 / IC50 T. brucei brucei): 48; IC50 ([13]; read-out: IC50 T. brucei brucei trypomastigotes): 1.9 ± 0.44 µM |
| CC1CS(=O)(=O)CCN1/N=C/c1ccc([N+](=O)[O-])o1 (centres unmarked) [Nifurtimox, reference compound] |  |  |  | IC50 [5]: 1.9 ± 0.05 µM; IC50 [6]: 0.6 ± 0.05 µM; Fold change [6]: 3.1 |
| Cc1ccc(C(=O)Nc2ccc(S(=O)(=O)O)c3cc(S(=O)(=O)O)cc(S(=O)(=O)O)c23)cc1NC(=O)c1cccc(NC(=O)Nc2cccc(C(=O)Nc3cc(C(=O)Nc4ccc(S(=O)(=O)O)c5cc(S(=O)(=O)O)cc(S(=O)(=O)O)c45)ccc3C)c2)c1 [Suramin, reference compound] |  | > 100 µM | >3333 |  |

Further lines, with some results ahead:

| IC50 [1] | Structure (SMILES) | CC50 at 72 h [2] | Antitrypanosomal selectivity Index [3] | further results |
| --- | --- | --- | --- | --- |
| 35 ± 1.7 µM | O=Cc1ccc(-c2cc3cccc([N+](=O)[O-])c3[nH]c2=O)cc1 [Compound 15, 3-(4-formylphenyl)-8-nitroquinolin-2(1H)-one] | 30 ± 3.7 µM | 60 | times more potent than the meta-substituted analogue [3]: 11 |
| 10.2 ± 0.6 µM | O=Cc1cccc(-c2cc3cccc([N+](=O)[O-])c3[nH]c2=O)c1 [Compound 16, 3-(3-formylphenyl)-8-nitroquinolin-2(1H)-one] | > 100 µM | >18 |  |
| 9.8 ± 1.2 µM | O=Cc1ccccc1-c1cc2cccc([N+](=O)[O-])c2[nH]c1=O [Compound 17, 3-(2-formylphenyl)-8-nitroquinolin-2(1H)-one] | > 50 µM | >7 |  |
| > 12.5 µM | COC(=O)c1ccc(-c2cc3cccc([N+](=O)[O-])c3[nH]c2=O)cc1 [Compound 18, 3-(4-methoxycarbonylphenyl)-8-nitroquinolin-2(1H)-one] | > 12.5 µM |  |  |
| > 100 µM | O=C(O)c1cccc(-c2cc3cccc([N+](=O)[O-])c3[nH]c2=O)c1 [Compound 22, 3-(3-carboxyphenyl)-8-nitroquinolin-2(1H)-one] | > 100 µM | >13 |  |
| > 100 µM | O=C(O)c1ccccc1-c1cc2cccc([N+](=O)[O-])c2[nH]c1=O [Compound 23, 3-(2-carboxyphenyl)-8-nitroquinolin-2(1H)-one] | > 100 µM |  |  |
| 12.8 µM | COc1nc2c([N+](=O)[O-])cccc2cc1-c1ccc(C(=O)O)cc1 [Compound 26, 3-(4-carboxyphenyl)-2-methoxy-8-nitroquinoline] |  |  |  |
| 3.3 ± 0.7 µM | CSc1ccc(OCc2ncc([N+](=O)[O-])n2C)cc1 [Fexinidazole, reference compound] | > 100 µM | >250 |  |
| 0.8 ± 0.2 µM | CCCCCCCCCCCCCCCCOP(=O)([O-])OCC[N+](C)(C)C [Miltefosine, reference compound] | 84.5 ± 8.8 µM |  |  |
